Experimental data taken from ChEMBL document CHEMBL1136139, “The design, synthesis and evaluation of novel HIV-1 protease inhibitors with high potency against PI-resistant viral strains” (Bioorg Med Chem Lett, 2003).

Legend:
Cytochrome P450 2D6 = Cytochrome P450 2D6 (Homo sapiens, UniProt P10635); assay: Inhibition of human liver microsome Cytochrome P450 2D6; type: ADME, microsomes
Cytochrome P450 3A4 = Cytochrome P450 3A4 (Homo sapiens, UniProt P08684); assay: Inhibition of human liver microsome Cytochrome P450 3A4
[1] = Cmax was determine after peroral administration at 10 mpk in dog; type: ADME, organism-based, Canis lupus familiaris; parameters: dose 10 mpk, route oral; conditions: in vivo, po, 10 mg/kg
How it was run: (§1)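 Dogs dosed both intravenously (2 mg/kg) and orally (10 mg/kg). Cmax, half-life, plasma clearance (mL/min/kg) and oral bioavailability (%) were derived from plasma drug levels. The study was IACUC-approved.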

[2] = Half life period was determine after peroral administration at 10 mpk in dog; type: ADME, organism-based, Canis lupus familiaris; conditions: in vivo, po, 10 mg/kg; how it was run: as §1
MT4 [3] = assay: Ability to inhibit spread of viral infection in MT-4 human T-lymphoidcell infected by wild-type HIV-1(strain NL4-3); type: functional; conditions: read-out: CIC95
How it was run: (§2)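 MT4 human T-lymphoid cells infected with HIV-1, either wild-type NL4-3 or engineered PI-resistant constructs (4X, K-60C, V-18C, Q-60C) carrying varied patterns of multiple PI resistance mutations; spread of infection in culture followed. Value is CIC95, the compound concentration inhibiting at least 95% of infectious viral spread relative to untreated virus control culture.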

[4] = Plasma clearance after peroral administration at 10 mpk in dog; type: ADME, organism-based, Canis lupus familiaris; conditions: po, 10 mg/kg, read-out: Clp; how it was run: as §1
[5] = In vitro intrinsic clearance in human liver microsome; type: ADME; conditions: liver microsomes
How it was run: (§3)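 The compound was incubated with liver microsomes from rat, dog, rhesus and human. Metabolic stability was expressed as intrinsic clearance scaled to mL/min/kg.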

[6] = target: Human immunodeficiency virus type 1 protease (Human immunodeficiency virus 1, UniProt Q72874); assay: Inhibitory activity against HIV-1 Protease
MT4 [7] = assay: Ability to inhibit spread of viral infection in MT-4 human T-lymphoidcell infected by PI-resistant HIV-1 (strain K-60C); type: functional; conditions: read-out: CIC95; how it was run: as §2
Cytochrome P450 2C9 = Cytochrome P450 2C9 (Homo sapiens, UniProt P11712); assay: Inhibition of human liver microsome Cytochrome P450 2C9; type: ADME, microsomes
[8] = Oral bioavailability in dog (dose 10 mg/kg); type: ADME, organism-based, Canis lupus familiaris; conditions: in vivo; how it was run: as §1
MT4 [9] = assay: Ability to inhibit spread of viral infection in MT-4 human T-lymphoidcell infected by PI-resistant HIV-1 (strain V-18C); type: functional; conditions: read-out: CIC95; how it was run: as §2
MT4 [10] = assay: Ability to inhibit spread of viral infection in MT-4 human T-lymphoidcell infected by PI-resistant HIV-1 (strain Q-60C); type: functional; conditions: read-out: CIC95; how it was run: as §2
MT4 [11] = assay: Ability to inhibit spread of viral infection in MT-4 human T-lymphoidcell infected by PI-resistant HIV-1 (strain 4X Virus); type: functional; conditions: read-out: CIC95; how it was run: as §2
[12] = Oral bioavailability after peroral administration at 50 mpk in Rat; type: ADME, organism-based; conditions: in vivo, 50 mg/kg
How it was run: (§4)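 Rats were dosed orally across 10–160 mg/kg (10, 20, 50, 160). The 10 mg/kg oral arm was paired with 5 mg/kg intravenous dosing. Cmax, AUC, half-life, plasma clearance (mL/min/kg) and bioavailability (%) were determined at each oral dose.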

[13] = Area under curve was determine after peroral administration at 160 mpk in Rat; type: ADME, organism-based; conditions: in vivo, po, 160 mg/kg; how it was run: as §4
Rhesus monkey [14] = assay: Plasma clearance after peroral administration at 10 mpk in Rhesus; type: ADME, organism-based, Macaca mulatta; conditions: in vivo, po, 10 mg/kg
How it was run: (§5)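 Rhesus monkeys were given 10 mg/kg orally and 2 mg/kg intravenously. Cmax, half-life, AUC, plasma clearance (mL/min/kg) and bioavailability (%) were taken from plasma concentration profiles.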

Rattus norvegicus [15] = assay: Area under curve was determine after peroral administration at 10 mpk in Rat; type: ADME, organism-based; conditions: in vivo, po, 10 mg/kg; how it was run: as §4
[16] = Oral bioavailability in Rhesus monkey (dose 10 mg/kg p.o.); type: ADME, organism-based, Macaca mulatta; conditions: in vivo; how it was run: as §5
[17] = Cmax was determine after peroral administration at 10 mpk in Rat; type: ADME, organism-based; parameters: dose 10 mpk, route oral; conditions: in vivo, po, 10 mg/kg; how it was run: as §4
[18] = Oral bioavailability after peroral administration at 10 mpk in Rat; type: ADME, organism-based; conditions: in vivo, 10 mg/kg; how it was run: as §4
[19] = Cmax was determine after peroral administration at 20 mpk in Rat; type: ADME, organism-based; parameters: dose 20 mpk, route oral; conditions: in vivo, po, 20 mg/kg; how it was run: as §4
[20] = Cmax was determine after peroral administration at 50 mpk in Rat; type: ADME, organism-based; parameters: dose 50 mpk, route oral; conditions: in vivo, po, 50 mg/kg; how it was run: as §4
[21] = Area under curve was determine after peroral administration at 50 mpk in Rat; type: ADME, organism-based; conditions: in vivo, po, 50 mg/kg; how it was run: as §4
Rattus norvegicus [22] = assay: Plasma clearance after peroral administration at 10 mpk in Rat; type: ADME, organism-based; conditions: in vivo, po, 10 mg/kg; how it was run: as §4
[23] = Area under curve was determine after peroral administration at 20 mpk in Rat; type: ADME, organism-based; conditions: in vivo, po, 20 mg/kg; how it was run: as §4
[24] = Oral bioavailability after peroral administration at 160 mpk in Rat; type: ADME, organism-based; conditions: in vivo, 160 mg/kg; how it was run: as §4
[25] = Intrinsic clearance in dog liver microsome; type: ADME, Canis lupus familiaris; conditions: liver microsomes; how it was run: as §3
[26] = Intrinsic clearance in Rhesus liver microsome; type: ADME, Macaca mulatta; conditions: rhesus monkey, liver microsomes; how it was run: as §3
[27] = Half life period was determine after peroral administration at 10 mpk in Rat; type: ADME, organism-based; conditions: in vivo, po, 10 mg/kg; how it was run: as §4
[28] = Cmax was determine after peroral administration at 10 mpk in Rhesus; type: ADME, organism-based, Macaca mulatta; parameters: dose 10 mpk, route oral; conditions: rhesus monkey, in vivo, po, 10 mg/kg; how it was run: as §5
[29] = Oral bioavailability after peroral administration at 20 mpk in Rat; type: ADME, organism-based; conditions: in vivo, 20 mg/kg; how it was run: as §4
[30] = Cmax was determine after peroral administration at 160 mpk in Rat; type: ADME, organism-based; parameters: dose 160 mpk, route oral; conditions: in vivo, po, 160 mg/kg; how it was run: as §4
[31] = Half life period was determine after peroral administration at 10 mpk in Rhesus; type: ADME, organism-based, Macaca mulatta; conditions: rhesus monkey, in vivo, po, 10 mg/kg; how it was run: as §5
Rhesus monkey [32] = assay: Area under curve was determine after peroral administration at 10 mpk in Rhesus; type: ADME, organism-based, Macaca mulatta; conditions: in vivo, po, 10 mg/kg; how it was run: as §5
[33] = Intrinsic clearance in rat liver microsome; type: ADME; conditions: liver microsomes; how it was run: as §3

Chain of Cytochrome P450 2C9 (P11712 whole entry): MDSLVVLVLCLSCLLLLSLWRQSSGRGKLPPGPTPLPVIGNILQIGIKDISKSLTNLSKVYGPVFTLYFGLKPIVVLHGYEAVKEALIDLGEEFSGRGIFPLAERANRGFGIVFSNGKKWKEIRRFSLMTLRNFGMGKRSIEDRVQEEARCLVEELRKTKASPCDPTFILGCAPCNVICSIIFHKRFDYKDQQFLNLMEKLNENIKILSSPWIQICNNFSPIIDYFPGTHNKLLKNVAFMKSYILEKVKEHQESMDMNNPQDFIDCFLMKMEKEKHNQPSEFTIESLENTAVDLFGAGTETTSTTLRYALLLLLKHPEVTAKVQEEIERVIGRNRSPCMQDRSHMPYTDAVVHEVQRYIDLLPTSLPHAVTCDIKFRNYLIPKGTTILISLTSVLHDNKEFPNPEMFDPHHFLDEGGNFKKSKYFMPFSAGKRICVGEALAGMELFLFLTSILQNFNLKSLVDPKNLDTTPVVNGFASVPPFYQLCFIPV
Chain of Cytochrome P450 2D6 (P10635 whole entry): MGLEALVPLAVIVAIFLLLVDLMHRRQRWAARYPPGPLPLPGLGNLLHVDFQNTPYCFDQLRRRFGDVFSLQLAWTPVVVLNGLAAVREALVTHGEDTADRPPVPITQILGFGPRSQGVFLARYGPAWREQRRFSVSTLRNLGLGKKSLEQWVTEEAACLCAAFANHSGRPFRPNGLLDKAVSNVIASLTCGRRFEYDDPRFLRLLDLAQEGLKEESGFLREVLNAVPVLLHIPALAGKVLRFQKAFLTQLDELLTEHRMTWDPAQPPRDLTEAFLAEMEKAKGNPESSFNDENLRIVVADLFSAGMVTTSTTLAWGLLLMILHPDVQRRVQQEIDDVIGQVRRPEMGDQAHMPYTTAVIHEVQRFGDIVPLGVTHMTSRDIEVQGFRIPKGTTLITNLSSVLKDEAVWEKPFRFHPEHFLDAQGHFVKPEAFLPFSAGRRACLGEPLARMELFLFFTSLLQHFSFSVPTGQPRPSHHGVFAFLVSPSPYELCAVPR
Chain of Cytochrome P450 3A4 (P08684 whole entry): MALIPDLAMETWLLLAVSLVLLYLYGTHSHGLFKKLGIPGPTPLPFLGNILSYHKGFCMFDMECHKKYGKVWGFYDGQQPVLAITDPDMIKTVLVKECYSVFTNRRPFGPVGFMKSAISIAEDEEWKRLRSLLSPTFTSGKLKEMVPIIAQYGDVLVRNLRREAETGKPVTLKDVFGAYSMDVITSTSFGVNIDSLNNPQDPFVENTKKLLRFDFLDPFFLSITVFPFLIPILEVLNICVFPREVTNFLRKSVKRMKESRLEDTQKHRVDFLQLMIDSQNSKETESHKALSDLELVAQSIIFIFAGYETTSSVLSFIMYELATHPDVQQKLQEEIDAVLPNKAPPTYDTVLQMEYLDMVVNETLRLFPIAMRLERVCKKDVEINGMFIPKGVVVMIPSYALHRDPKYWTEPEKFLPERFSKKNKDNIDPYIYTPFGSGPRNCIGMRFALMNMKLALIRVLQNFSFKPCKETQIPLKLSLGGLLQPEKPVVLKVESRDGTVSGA

Compound: CC(C)(c1ncc(-c2cnccc2Cl)o1)N1CCN(C[C@@H](O)C[C@@H](Cc2ccccc2)C(=O)N[C@H]2c3ccccc3OC[C@H]2O)[C@H](C(=O)NCC(F)(F)F)C1
- IC50 (Cytochrome P450 2D6): 4.17 µM
- IC50 (Cytochrome P450 3A4): 40 nM
- Cmax [1]: 1 µM
- half-life [2]: 92 min
- IC95 (MT4 [3]): ≤ 0.008 µM
- CL/F [4]: 19 mL/min/kg
- CLint scaled [5]: 35 mL/min/kg
- IC50 [6]: 0.02 nM
- IC95 (MT4 [7]): 0.016 µM
- IC50 (Cytochrome P450 2C9): 21 µM
- bioavailability [8]: 8%
- IC95 (MT4 [9]): 0.031 µM

Compound: CC(C)(c1ncc(-c2ccccn2)o1)N1CCN(C[C@@H](O)C[C@@H](Cc2ccccc2)C(=O)N[C@H]2c3ccccc3OC[C@H]2O)[C@H](C(=O)NCC(F)(F)F)C1
- IC50 (Cytochrome P450 2D6): 22.2 µM
- IC50 (Cytochrome P450 3A4): 5000 nM
- IC95 (MT4 [3]): ≤ 0.008 µM
- IC95 (MT4 [10]): 0.015 µM
- CLint scaled [5]: 500 mL/min/kg
- IC50 [6]: 0.04 nM
- IC95 (MT4 [7]): 0.031 µM
- IC50 (Cytochrome P450 2C9): 28 µM
- IC95 (MT4 [9]): 0.062 µM

Compound: O=C(N[C@H]1c2ccccc2OC[C@H]1O)[C@H](Cc1ccccc1)C[C@H](O)CN1CCN(Cc2ncc(-c3ccncc3)o2)C[C@H]1C(=O)NCC(F)(F)F
- IC95 (MT4 [3]): 0.023 µM
- IC95 (MT4 [10]): 0.25 µM
- IC95 (MT4 [11]): 0.062 µM
- IC50 [6]: 0.1 nM
- IC95 (MT4 [7]): 0.125 µM
- IC95 (MT4 [9]): 0.125 µM

Compound: O=C(N[C@H]1c2ccccc2OC[C@H]1O)[C@H](Cc1ccccc1)C[C@H](O)CN1CCN(Cc2ncc(-c3ccccn3)o2)C[C@H]1C(=O)NCC(F)(F)F
- IC95 (MT4 [3]): 0.023 µM
- IC95 (MT4 [10]): 0.125 µM
- IC95 (MT4 [11]): 0.031 µM
- IC50 [6]: 0.13 nM
- IC95 (MT4 [9]): 0.125 µM

Compound: CC(C)(c1ncc(-c2cccnc2)o1)N1CCN(C[C@@H](O)C[C@@H](Cc2ccccc2)C(=O)N[C@H]2c3ccccc3OC[C@H]2O)[C@H](C(=O)NCC(F)(F)F)C1
- IC50 (Cytochrome P450 2D6): 10.5 µM
- IC50 (Cytochrome P450 3A4): 110 nM
- Cmax [1]: 3.8 µM
- half-life [2]: 94 min
- IC95 (MT4 [3]): ≤ 0.008 µM
- CL/F [4]: 21 mL/min/kg
- IC95 (MT4 [10]): 0.031 µM
- CLint scaled [5]: 27 mL/min/kg
- IC50 [6]: 0.04 nM
- IC95 (MT4 [7]): 0.031 µM
- IC50 (Cytochrome P450 2C9): 33 µM
- bioavailability [8]: 10%
- IC95 (MT4 [9]): 0.125 µM

Compound: CC(C)(C)NC(=O)[C@@H]1CN(Cc2cccnc2)CCN1C[C@@H](O)C[C@@H](Cc1ccccc1)C(=O)N[C@H]1c2ccccc2C[C@H]1O
- IC95 (MT4 [3]): 0.05 µM
- IC95 (MT4 [10]): > 1 µM
- IC95 (MT4 [11]): 0.4 µM
- IC95 (MT4 [7]): > 1 µM
- IC95 (MT4 [9]): > 1 µM

Compound: O=C(N[C@H]1c2ccccc2OC[C@H]1O)[C@H](Cc1ccccc1)C[C@H](O)CN1CCN(Cc2ccc(-c3ccccn3)o2)C[C@H]1C(=O)NCC(F)(F)F
- IC95 (MT4 [3]): ≤ 0.008 µM
- IC95 (MT4 [10]): 0.015 µM
- IC50 [6]: 0.05 nM
- IC95 (MT4 [7]): 0.031 µM
- IC95 (MT4 [9]): 0.015 µM

Compound: COc1cncc(-c2cnc(C(C)(C)N3CCN(C[C@@H](O)C[C@@H](Cc4ccccc4)C(=O)N[C@H]4c5ccccc5OC[C@H]4O)[C@H](C(=O)NCC(F)(F)F)C3)o2)c1
- bioavailability [12]: 40.5%
- AUC [13]: 15.7 µM·h
- IC50 (Cytochrome P450 2D6): 8.7 µM
- Clp (Rhesus monkey [14]): 33 mL/min/kg
- IC50 (Cytochrome P450 3A4): 40 nM
- AUC (Rattus norvegicus [15]): 0.03 µM·h
- Cmax [1]: 4.3 µM
- bioavailability [16]: 2.2%
- Cmax [17]: 40 nM
- half-life [2]: 61 min
- IC95 (MT4 [3]): ≤ 0.008 µM
- CL/F [4]: 18 mL/min/kg
- bioavailability [18]: 1.5%
- Cmax [19]: 370 nM
- Cmax [20]: 3.06 µM
- IC95 (MT4 [10]): 0.031 µM
- CLint scaled [5]: 13 mL/min/kg
- AUC [21]: 4.02 µM·h
- Clp (Rattus norvegicus [22]): 104 mL/min/kg
- AUC [23]: 0.38 µM·h
- bioavailability [24]: 47.2%
- CLint [25]: 67 mL/min/kg
- CLint [26]: 120 mL/min/kg
- half-life [27]: 26 min
- Cmax [28]: 100 nM
- IC50 [6]: 0.02 nM
- bioavailability [29]: 9.2%
- Cmax [30]: 6.88 µM
- IC95 (MT4 [7]): 0.015 µM
- IC50 (Cytochrome P450 2C9): 30 µM
- half-life [31]: 73 min
- bioavailability [8]: 30%
- AUC (Rhesus monkey [32]): 0.12 µM·h
- IC95 (MT4 [9]): 0.015 µM
- CLint [33]: 87 mL/min/kg

Compound: O=C(N[C@H]1c2ccccc2OC[C@H]1O)[C@H](Cc1ccccc1)C[C@H](O)CN1CCN(Cc2ncc(-c3cccnc3)o2)C[C@H]1C(=O)NCC(F)(F)F
- IC95 (MT4 [3]): 0.027 µM
- IC95 (MT4 [10]): 0.125 µM
- IC95 (MT4 [11]): 0.062 µM
- IC50 [6]: 0.14 nM
- IC95 (MT4 [7]): 0.125 µM
- IC95 (MT4 [9]): 0.25 µM
